Measured values reported in the EternaBench riboswitch data.

Tested on: MS2 coat protein
Test: apparent Kd, MS2 coat protein; higher = weaker binding; RNA-MaP array; FMN 200 µM where present
Outline: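 Stalled E. coli RNA polymerase transcribed the designs on Illumina sequencing-chip clusters. SNAP-549-labelled MS2 coat protein was titrated from 0.7 or 1.5 nM, doubling to 3 µM, without and then with constant ligand, in 100 mM Tris-HCl pH 7.5, 80 mM KCl, 4 mM MgCl2, BSA, DTT, yeast tRNA and Tween-20. Per-cluster binding curves were fitted to green signal normalised to red-channel RNA signal and control-cluster median Fmax. The apparent Kd is the median of the filtered fits.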

[1] = designed as: OFF switch for flavin mononucleotide, no ligand
[2] = ligand present: flavin mononucleotide, designed as: OFF switch for flavin mononucleotide
[3] = designed as: ON switch for flavin mononucleotide, no ligand
[4] = ligand present: flavin mononucleotide, designed as: ON switch for flavin mononucleotide

Sequence | apparent Kd [1] | apparent Kd [2] | apparent Kd [3] | apparent Kd [4]
GGUACUCAAAGAGUACCAAUACGAACAUGAGGAUCACCCAUGUAGGAUAUGCAAAAGCCGGAGUAGCAGAAGGACAUGUGCCUA | 12.6 nM | 46.4 nM | – | –
GGUACUCAAAGAGUACCAAUACGAACAUGAGGAUCACCCAUGUAGGAUAUGCUACUCAAAGAGUAGCAGAAGGACAUGUGCCAU | 42 nM | 282 nM | – | –
GGUACUCAAAGAGUACCAAUACGAACAUGAGGAUCACCCAUGUAGGAUAUGCUACUCAAAGAGUAGCAGAAGGACAUGUGCCCU | 60.5 nM | 608 nM | – | –
GGUACUCAAAGAGUACCAAUACGAACAUGAGGAUCACCCAUGUAGGAUAUGCUACUCACAGAGUAGCAGAAGGACAUGUGCCUA | 20.8 nM | 136 nM | – | –
GGUACUCAAAGAGUACCUAUACGAACAUGAGGAUCACCCAUGUAGGAUAUGCUACUCAAAGAGUAGCAGAAGGACAUGUGCCUA | 18.6 nM | 108 nM | – | –
GGUACUCAAAGAGUACUUGGUCGAACAUGAGGAUCACCCAUGUAGGAUAUACGAAGCAAGAAGUAGUAGAAGGACGUGUGCAGC | 12.4 nM | 12.1 nM | – | –
GGUAGACAAAGUCUACCAAUACGAACAUGAGGAUCACCCAUGUAGGAUAUGCUACUCAAAGAGUAGCAGAAGGACAUGUGUCUU | 29.5 nM | 160 nM | – | –
GGUAUUCGAGGAUAUCGCAAACGAGACAUGAGGAUCACCCAUGUCCCUCAUGCUUGUCGGCGAGAAGGCGACAAGC | 14.8 nM | 17.7 nM | – | –
GGUCAUCAAGUCAGGAUAUCGUCUGGUCAAUCAGGCGAGAAGGGACAUGAGGAUCACCCAUGUCGACUCAUCAG | 33.9 nM | 139 nM | – | –
GGUCCACAUGAGGAUCACCCAUGUCAGGAUAUACACGGCACUAUAAUAAGUGCCACCCGUAGAAGGGACGCUGG | 17.2 nM | 38.5 nM | – | –
GGUCCUUCUGUUAGGAUAUGCUAUGGGCUUCCGCAGUAGAAGGAACAUGAGGAUCACCCAUGUCCGAUGCCGUA | – | 121 nM | – | –
GGUCGUCAAGUCAGGAUAUCGUUUAGUCGAUGUAACGAGAAGGGACAUGAGGAUCACCCAUGUCGUCUCAUCAG | 18.9 nM | 24.8 nM | – | –
GGUCGUCAAGUCAGGAUAUCGUUUAGUCGGUGUAACGAGAAGGGACAUGAGGAUCACCCAUGUCGUCUCAUCAG | 18.8 nM | 25.8 nM | – | –
GGUCGUCACAUAUACAUGAGGAUCACCCAUGUAAAAUAACAUGAGGAUAUGGAUCCUAAUUGGAUCCAGAAGGCAUGGACGACC | – | – | 6.29 nM | 5.53 nM
GGUCGUCACAUGAACAUGAGGAUCACCCAUGUAAAUUCUCAUGAGGAUAUGGAUCCUAAUUGGAUCCAGAAGGCGUGGACGACC | – | – | 953 nM | 457 nM
GGUCGUCCCAUUAACAUGAGGAUCACCCAUGUCAAAAGACAUGAGGAUAUGCAUCCUAAUUGGAUGCAGAAGGCAUGGACGACC | – | – | 1060 nM | 87.7 nM
GGUGAAGCAGGAUAUGUGCCGAUAUACAUGAGGAUCACCCAUGUCAUGUAGGAACCGCGUAUAGAAGGGCUUCACC | 39.2 nM | 67.1 nM | – | –
GGUGCACGCACAGGAUAUCCGGCGGAGCUCGUCGGAGAAGGGUGACAUGAGGAUCACCCAUGUACGUGCAACUCAGUUUGAGAG | – | – | 59.8 nM | 32.1 nM
GGUGCACGCACAGGAUAUCCGGCGGAGCUCGUCGGAGAAGGGUGACAUGAGGAUCACCCAUGUACGUGCAGCCAAGUUUGAGAG | – | – | 66.9 nM | 39.3 nM
GGUGCAUAUGAGAAGGCGAUCAUGAAACAUGAUCGAGGAUAUCAUGUAAACAUGAGGAUCACCCAUGUAUGGGAAUAUUGCACC | – | – | 176 nM | 12.6 nM
GGUGCGAUGUAGAAGGCAGAUCUGAUUCAGAUCUGAGGAUAUACAUGAGGAUCACCCAUGUUACGCACCAGCACGAGAGUGCAA | 6.18 nM | 11.1 nM | – | –
GGUGCGUAUGUGAGGAUAUGCUGGUCCUUGGAUCAGCAGAAGGCACAUGAGGAUCACCCAUGUGGUGUCGUACU | 282 nM | 26.1 nM | – | –
GGUGCGUAUGUGAGGAUAUGCUGGUCCUUGGAUCGGCAGAAGGCACAUGAGGAUCACCCAUGUGGUGUCGUACG | 59.6 nM | 228 nM | – | –
GGUGCGUAUGUGAGGAUAUGCUGGUCCUUGGAUCGGCAGAAGGCACAUGAGGAUCACCCAUGUGGUGUCGUUCC | 120 nM | 55.4 nM | – | –
GGUGCGUGUGUGAGGAUAUGCUGGUCCUUGGCUCGGCAGAAGGCACAUGAGGAUCACCCAUGUGGUGUCGUGCC | 22.8 nM | 49.8 nM | – | –
GGUGCGUUUGUGAGGAUAUGCUGGUCCUUGGAUCGGCAGAAGGCACAUGAGGAUCACCCAUGUGGUGUCGUACC | 310 nM | 29.6 nM | – | –
GGUGCGUUUGUGAGGAUAUGCUGGUCCUUGGUUCGGCAGAAGGCACAUGAGGAUCACCCAUGUGGUGUCGUCCC | 33 nM | 98.6 nM | – | –
GGUGCGUUUGUGAGGAUAUGCUGGUCCUUGGUUCGGCAGAAGGCACAUGAGGAUCACCCAUGUGGUGUCGUUCC | 15 nM | 23.3 nM | – | –

Sequence | apparent Kd [1] | apparent Kd [2] | apparent Kd [3] | apparent Kd [4]
GGUGCUAUGUAGAAGGCAGAUCUGAUUCAGAUCUGAGGAUAUACAUGAGGAUCACCCAUGUUAUGCACCAGCACGAGAGUGCAA | 7.12 nM | 12.8 nM | – | –
GGUGCUAUGUAGAAGGCAGAUCUGAUUCAGAUCUGAGGAUAUACAUGAGGAUCACCCAUGUUAUGCACCAGCACGAGAGUGCAC | 7.57 nM | 13.3 nM | – | –
GGUGGACAUGAGGAUCACCCAUGUGAGGAUAUCGGCUAUCUACUCGCUGUCGGUUGCUCGAGAAGGCACAUUGU | 177 nM | 171 nM | – | –
GGUUAUUGCAAGGAUAUGCUUUUUUUUGAUAUUGCAGAAGGUGCAACAUGAGGAUCACCCAUGUUGGAGGGAUU | 30.8 nM | 91.8 nM | – | –
GGUUGACAAAGUCAACCUUAACGAACAUGAGGAUCACCCAUGUAGGAUAUGCUACUCAAAGAGUAGCAGAAGGACAUGUGUCUU | 30 nM | 169 nM | – | –
GGUUGUCAUAGUCAUCCUUUCCGUACAUGAGGAUCACCCAUGUAGGAUAUGCUACUCUCGGUGUGGCAGAAGGGCGUGUGUCUU | 18.2 nM | 18.8 nM | – | –
GGUUGUCAUCGUCGUCCUUUCGGUACAUGAGGAUCACCCAUGUAGGAUAUGCUGCAUUCGAUGUGGCAGAAGGGCGUGUGUGUU | 16.7 nM | 18.4 nM | – | –
GGUUUGCGGCAGGAUAUCCAUCCGCGGUAUGGUGGAGAAGGGCUGACAUGAGGAUCACCCAUGUGCGUCCUGGG | 26.6 nM | 38.4 nM | – | –
GUAACAUGAGGAUCACCCAUGUAUAGAACGCUUAAUAGAUCUGAGGAUAUACUAGAAUUUACGUAGUAGAAGGCAGUGGGUACA | – | – | 35.9 nM | 26.9 nM
GUAACAUGAGGAUCACCCAUGUCGUGCUAGAUGAGUUCUAGUGAGGAUAUACAUGGUAAAUAACUGUAGAAGGUGCUGGGUACA | – | – | 192 nM | 229 nM
GUAAUGUGAGGAUAUGGUAAAGAUAAGAUGAUGAAAGAACUCCAGAAGGCACAUGAGGAUCACCCAUGUAGAUG | 26.7 nM | 107 nM | – | –
GUACCUUAUGAGAAGGCGAUCAUAAAACGUGAUCGAGGAUAUCAUGUAAACAUGAGGAUCACCCAUGUAUGGGUAUUAUGGUAC | – | – | 61.7 nM | 18.4 nM
GUACGUGGACAGAAGGUGACAUGAGGAUCACCCAUGUUAGUUGAGGUACCAGCGAUCCGCGUGAUUGAGGAUAUGUCUGCGGGC | 16.1 nM | 42.4 nM | – | –
GUACUCAUGUAAGGAUAUGCAGCCGAAACGGCUGCAGAAGGUACUAUAAUACAUGAGGAUCACCCAUGUCAAAAUAAAAUAGUU | – | – | 116 nM | 35.4 nM
GUACUGUAGUGAGGAUAUACGAGAUCGAUAGAUCGGCGAUCCAUUUAUACAUGAGGAUCACCCAUGUAGAAGGCACUUCAGUAC | 5.62 nM | 56.6 nM | – | –
GUACUUGUGCAGAAGGGCAUUUAAUUAGAUUUUUAUGUUGAUCAGAAAUGCAGGAUAUGUUAAACAUGAGGAUCACCCAUGUAC | – | – | 171 nM | 13.1 nM
GUAGAGUAAGGAUAUGGUGAAUAGGAUAGAAUGGUUAGAAACUAGAAGGUACAUGAGGAUCACCCAUGUAAUGU | 21.7 nM | 20.7 nM | – | –
GUAGCACAAGCAAAUGUAACAUGAGGAUCACCCAUGUGUUAUGAGGAUAUGGAUGUGAAGUUAAUCCAGAAGGCAUUAUGCUAC | – | – | 25.2 nM | 13.2 nM
GUAGCAUACCAAGGAUAUUCAGGGCUUGGAUAGACAUGAGGAUCACCCAUGUGGCGAAAGCCUAGGGAGAAGGUGGAAUGCUAC | – | – | 16.7 nM | 15.2 nM
GUAGCAUACCGAGGAUAUUCAUAUCGUAAUCGAACAUGAGGAUCACCCAUGUGGCGAAAGCCUUGGGAGAAGGCGGAAUGCUAC | – | – | 360 nM | 25.9 nM
GUAGCAUAUGAUUUACAUGAGGAUCACCCAUGUAUCUUGGGUAAGGAUAUUGAUGUUAUGUUAAUCAAGAAGGUACUAUGCUAC | – | – | 50.5 nM | 8.66 nM
GUAGCGCUUGACAUGAGGAUCACCCAUGUUAGAUUGUUAUGUCAGGAUAUAGUCUAGAAACUAGACUAGAAGGGAUAUGCUACU | – | – | 251 nM | 39.8 nM
GUAGCUAUCGGAGGAUAUUCAUACCGGAAACGGACAUGAGGAUCACCCAUGUGGAGAAAGCCUUGGGAGAAGGCCGAUAGCUAC | – | – | 176 nM | 17.6 nM
GUAGCUAUCGGAGGAUAUUUAUACCGUAAACGGACAUGAGGAUCACCCAUGUGGCGAAAGCCUUGGGAGAAGGCCGAUAGCUAC | – | – | 32.6 nM | 4.68 nM
GUAGCUCAUGAGAAGGCGAUCAUGAAACAUGAUCGAGGAUAUCAUGUAAACAUGAGGAUCACCCAUGUAUGGGUAUUAUGCUAC | – | – | 126 nM | 47.1 nM
GUAGCUCCUGACAUGAGGAUCACCCAUGUUCACUUAUUAAAUCAGGAUAUCCUCUCGAAACGAGAGGAGAAGGGAUAAGCUACU | – | – | 7.84 nM | 7.36 nM
GUAGUACAUGAGGAUCACCCAUGUGUGGGCGCGUGAGGAUAUGUCCGUACCUGGCGUACGAUAGAAGGCAUGGUGC | – | – | 53.3 nM | 28.4 nM
